Experimental data collected from several papers.
Lines come from different studies, so protocols differ.
HTR2A: 5-hydroxytryptamine receptor 2A (HTR2A, Homo sapiens, UniProt P28223)
PPO3: PPO3 (Agaricus bisporus, UniProt C7FF04)

COc1cc2c(cc1OC)-c1c(OC)c(OC)cc3c1[C@H](C2)N(C)CC3 — inhibition (HTR2A; ligand displacement, radioligand; 10 µM): 65%
c1cncc([C@@H]2CCCN2)c1 — inhibition (Kappa-type opioid receptor (OPRK1, Homo sapiens, UniProt P41145); ligand displacement; 50 µM): -6.74%
COc1cc2cc3c4c(cc(OC)c(OC)c4c2cc1OC)CCN3C — inhibition (HTR2A; ligand displacement, radioligand; 10 µM): 10%
COc1cc(/C=C/C(=O)O)ccc1OCc1cn(CC(=O)Nc2ccc(Cl)cc2Cl)nn1 — inhibition (PPO3; enzyme activity, inhibitor; 40 µM): 7.73%
COc1cc2c3c(c1OC)-c1c(OC)ccc(Br)c1CC3N(C)CC2 (stereo not drawn) — inhibition (HTR2A; ligand displacement, radioligand; 10 µM): 80%
COc1cc(/C=C/C(=O)O)ccc1OCc1cn(CC(=O)Nc2cccc(Cl)c2)nn1 — inhibition (PPO3; enzyme activity, inhibitor; 40 µM): 11.4%
CN1CCC[C@H]1c1cccnc1 — inhibition (Neuronal acetylcholine receptor; alpha4/beta2 (Rattus norvegicus, UniProt P09483+P12390); ligand displacement, radioligand; 50 µM): 97.6%
COc1cc(/C=C/C(=O)O)ccc1OCc1cn(CC(=O)Nc2ccccc2[N+](=O)[O-])nn1 — inhibition (PPO3; enzyme activity, inhibitor; 40 µM): 11.5%
CC(C)CC(=O)OC[C@H]1O[C@@](C#N)(c2ccc3c(N)ncnn23)[C@H](O)[C@@H]1O — inhibition (HTR2A; cell-free assay; 20 µM): 5%
